# Compound activity as filed in PubChem BioAssay.
# The list is not random: actives were taken first. Their share in the collection is about 2.9%.
# PG9 binder: binds the HIV-1 gp120 antibody PG9 | TR-FRET gp120-PG9 antibody binding | inhibition, % at 6.7 µM | 0.43% of 360,000 active; in the data active = inhibition above about 8.5%
# H9c2 TAG inh: reduces triacylglycerol accumulation in H9c2 cells; inhibition, % at 12.5 µM; AID 651582; Nile Red lipid (TAG) fluorescence; cells loaded with 200 µM oleic acid; 0.66% of 230,000 active;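 active = pattern-corrected inhibition of lipid staining of at least 50% with the nuclear-stain viability signal not falling by more than 50%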;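 also: 0% = DMSO wells and 100% = triacsin C control wells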
# hiPSC survival: enhancers of human iPSC single-cell survival; hiPSC single-cell survival, ATPlite luminescence; 100% = ROCK inhibitor wells, 0% = DMSO; survival enhancement, % at 20 µM; 0.044% of 360,000 active; AID 602274; in the data active = survival enhancement above about 18%;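 also: cells exposed to compounds for 16 hours before the ATP read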
# Rev-erbA mod: modulators of human Rev-erb alpha DNA binding; P20393; Rev-erbα–FITC-DNA binding, fluorescence polarization, 90 min; activity, % at 10 µM; 0.79% of 370,000 active; AID 1259318;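 active = activity above about 14%, limit read from the data; passing the limit was not always enough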;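 also: 0% = DMSO wells with 35 nM protein and 100% = DMSO wells with 750 nM protein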
# Target sequence (P20393 whole entry, looked up): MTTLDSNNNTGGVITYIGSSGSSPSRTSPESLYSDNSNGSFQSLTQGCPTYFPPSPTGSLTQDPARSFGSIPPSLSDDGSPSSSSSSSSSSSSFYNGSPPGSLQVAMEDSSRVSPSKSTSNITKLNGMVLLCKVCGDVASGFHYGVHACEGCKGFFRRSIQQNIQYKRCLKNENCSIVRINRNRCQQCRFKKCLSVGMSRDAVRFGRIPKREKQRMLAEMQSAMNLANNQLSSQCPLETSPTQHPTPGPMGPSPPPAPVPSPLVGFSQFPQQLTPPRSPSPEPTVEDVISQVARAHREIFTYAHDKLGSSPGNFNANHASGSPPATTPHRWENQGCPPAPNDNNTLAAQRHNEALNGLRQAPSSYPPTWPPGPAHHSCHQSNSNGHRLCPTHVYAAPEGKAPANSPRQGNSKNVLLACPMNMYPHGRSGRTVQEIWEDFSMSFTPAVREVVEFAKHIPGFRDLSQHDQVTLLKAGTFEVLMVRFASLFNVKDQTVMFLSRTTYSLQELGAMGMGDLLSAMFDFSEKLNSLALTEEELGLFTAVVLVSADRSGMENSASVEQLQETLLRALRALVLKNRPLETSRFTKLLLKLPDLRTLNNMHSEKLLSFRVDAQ
# MIN6 prolif: induces beta-cell replication in MIN6 cells. MIN6 cells proliferation, ATPlite luminescence, 48 h; cells starved in 0.2% serum; 100% = growth in 10% serum. proliferation, % at 10 µM. 0.29% of 330,000 active;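 active = compounds whose signal lies at least 3.5 SD above the mean of all wells on their plate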;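 also: 0% = DMSO-treated cells in low-serum medium and 100% = 10% serum control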
# T cruzi repl: blocks replication of Trypanosoma cruzi | AID 1885 | 1.4% of 300,000 active | inhibition, % (concentration not given with the values) | T. cruzi beta-gal in NIH3T3, luminescence, 90 h;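 active = mean inhibition across valid replicates above about 55%, limit read from the data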;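 also: signal also drops with host cell toxicity which is not excluded here; 0% = plate median of DMSO wells and 100% = zero luminescence signal; higher percent means less beta-gal luminescence so fewer parasites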
#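 Read-out: Parasite load inhibition, % | Test system: Mouse NIH/3T3 fibroblasts infected with β-gal-expressing T. cruzi Tulahuen C4 | Amount: 5,000 cells/well | Medium: DMEM, 2% fetal bovine serum | Signal: GalScreen β-gal luminescence, detergent lysis, 60 min | Timing: 3 h attach, ≥90 h co-culture | Also added: Tulahuen C4 trypomastigotes, 5000/well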
# Rev-erbA confirm: Rev-erb alpha (human) modulation, hit confirmation | shares compounds with Rev-erbA mod | Rev-erb alpha FITC-DNA binding, fluorescence polarization, 90 min | activation, % at 25 µM | 61% of 3,000 active;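 active = activation at or above a set limit, or at least 3 SD above the negative control mean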;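 also: 0% = 35 nM protein with DMSO and 100% = 750 nM protein high control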
# RORg counter: counter-screen for Rev-erb alpha modulators: RORgamma DNA binding | shares compounds with Rev-erbA mod | purified RORgamma protein-FITC-DNA binding, fluorescence polarization | IC50, µM | 8% of 910 active;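 active = Compounds whose fitted half-maximal concentration for disrupting protein-DNA binding is below 10 micromolar; the record names Rev-erb in its text, so the target is in doubt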
# * hit, by the source's call; ? = inconclusive; . = no result given; ! = a repeat was not active.
SMILES,PG9 binder,H9c2 TAG inh,hiPSC survival,Rev-erbA mod,MIN6 prolif,T cruzi repl,Rev-erbA confirm,others
CC(=O)c1cc(NC(=O)c2cccc(C(F)(F)F)c2)c(=O)oc1/C=C/N(C)C,-1.2,-29.1,2.4,20.1*,-3.0,11.0,14.4,
COCCn1c(SC2CCOC2=O)nc2ccccc2c1=O (stereo unspecified),0.5,4.0,0.9,4.0,-1.3,-3.5,.,
O=C(O)CCCCCN1C(=O)C(=O)/C(=C(/O)c2ccccc2)C1c1ccccc1 (stereo unspecified),0.8,-8.2,-1.2,-5.5,.,.,.,
CCOC(=O)c1c(C2CC2)csc1NC(=O)COC(=O)c1cnc(Cl)c(Cl)c1,-1.3,8.4,-0.1,81.0*,0.3,6.2,80.3*,RORg counter=>40
CCOC(=O)c1ccc(Nc2cc(C)nc(C)c2C(=O)OCC)cc1,0.7,-5.6,1.2,-3.6,-1.0,15.3,.,
CCSc1nnc(-c2ccc(C)cc2)c2ccccc12,1.1,.,1.6,-2.3,0.0,-2.4,.,
O=C(C1CCN(C2CCN(C/C(Cl)=C/c3ccccc3)CC2)CC1)N1CCOCC1,-1.9,-12.4,-0.1,-5.5,-2.4,9.7,.,
CCOC(=O)c1sc(NC(=O)CCc2ccc(OC)cc2)nc1C,-1.4,.,-0.5,26.8*,0.0,-7.1,13.3,
C/C(=N\NC(=O)c1ccccc1O)c1c(O)cc(C)oc1=O,-0.2,.,6.7,6.3,0.8,-4.7,.,
COc1ccc(NC(=O)CSc2nc3ccccc3c(=O)n2-c2ccc3c(c2)OCO3)c(OC)c1,-0.6,.,-2.4,83.9*,-4.0,41.8,126.8*,RORg counter=>40
COc1ccc(NC(=O)c2cc([N+](=O)[O-])ccc2O)cc1,0.1,-30.6,-4.7,0.9,-6.9,-21.9,.,
Cc1cc(N2C(=O)C(O)=C(C(=O)c3ccc(C)o3)C2c2ccc([N+](=O)[O-])cc2)no1 (stereo unspecified),-1.6,.,-0.3,-2.9,-2.3,-33.6,.,
CCc1cccc2c1NC1(CCCC1)CC2C (stereo unspecified),-0.1,-13.9,2.4,2.8,-4.5,29.2,.,
CCCCn1c(SCC(=O)Nc2cc(C)on2)nc2ccsc2c1=O,-3.2,.,-0.2,45.1*,0.5,17.2,27.1*,
CCn1c(SCC(=O)Nc2nccc(C)n2)nc2ccccc21,-0.6,-3.2,0.7,-1.3,-2.6,0.1,.,
CC(C)N=C(N)/N=C(\N)Nc1ccc(Cl)cc1,.,.,.,-7.2,.,.,.,
Clc1ccccc1-c1nn2c(-c3cc(-c4ccccc4)n[nH]3)nnc2s1,.,.,.,29.7*,.,.,43.8*,RORg counter=>40
CCOc1ccc(NC(=O)CCCn2nc(C)c3c(C)n(-c4ccccc4)nc3c2=O)cc1,-1.7,.,-0.1,0.5,0.9,2.4,.,
Brc1ccc(-c2nc3ccc(Br)cn3c2Cc2ccccc2)cc1,7.0,.,3.1,26.0*,.,.,15.7*,
O=C(c1cc([N+](=O)[O-])ccc1N1CCOCC1)N1CCCCC1,-2.2,.,1.0,0.4,-1.8,-17.0,.,
COc1ccc2ccccc2c1/C=N/NC(=O)c1cccc(Br)c1,0.0,-2.5,-0.2,2.2,-1.1,-4.6,.,
CC1(c2nnc(-c3ccc(Cl)cc3)o2)CC(c2ccc(Cl)cc2)=NO1 (stereo unspecified),-2.0,-8.0,0.7,3.4,-5.8,-6.6,.,
CSC1=C(C#N)C(c2ccccc2Cl)C2=C(N1)c1ccccc1C2=O (stereo unspecified),-0.3,33.0,1.4,62.4*,-3.6,7.4,19.9*,
c1ccc(Sc2cnc3ccccc3n2)cc1,3.8,-4.9,5.4,19.5*,-2.3,-6.5,21.6*,
O=C(C[n+]1ccc2ccccc2c1)c1cccc2ccccc12,-5.1,-4.9,-2.6,-1.9,-5.4,11.5,.,
CN1CCN(CCCNC(=O)c2ccc(/C=C3\Sc4ccccc4N(Cc4ccc(F)cc4)C3=O)cc2)CC1,1.3,-3.2,-0.8,0.5,.,?,.,
Cc1cc(NC(=O)CSc2nc3c(C)c(C)ccc3cc2C)no1,-1.8,.,-0.7,24.6*,-1.6,-5.3,15.1,
